Measurements reported in ChEMBL document CHEMBL3616417, “Discovery of selective N-[3-(1-methyl-piperidine-4-carbonyl)-phenyl]-benzamide-based 5-HT₁ F receptor agonists: Evolution from bicyclic to monocyclic cores” (Bioorg Med Chem Lett, 2015).
Active and inactive are the calls of the source. The rule behind the calls is not given here.

Tests used:
[1] = target: T1, 5-hydroxytryptamine receptor 1A (Homo sapiens) (UniProt P08908); test: Binding affinity to human 5HT1A receptor by radioligand binding assay
T1 sequence (whole entry): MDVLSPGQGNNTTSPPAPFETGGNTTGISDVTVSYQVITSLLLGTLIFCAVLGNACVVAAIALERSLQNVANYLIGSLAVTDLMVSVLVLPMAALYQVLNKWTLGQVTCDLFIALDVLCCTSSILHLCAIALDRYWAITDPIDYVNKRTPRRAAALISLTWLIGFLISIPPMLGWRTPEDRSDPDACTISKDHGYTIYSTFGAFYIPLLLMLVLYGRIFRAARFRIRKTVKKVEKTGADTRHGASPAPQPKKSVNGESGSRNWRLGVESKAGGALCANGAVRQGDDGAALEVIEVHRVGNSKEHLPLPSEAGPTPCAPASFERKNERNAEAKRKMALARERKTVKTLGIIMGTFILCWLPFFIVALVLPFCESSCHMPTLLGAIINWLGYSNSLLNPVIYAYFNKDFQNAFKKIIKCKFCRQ
Outline: (§1)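 In vitro radioligand displacement binding on cell lines expressing the appropriate human serotonin receptor subtype. Affinity is expressed as Ki (nM), each the mean of at least two determinations.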

[2] = target: 5-hydroxytryptamine receptor 1D (Homo sapiens) (UniProt P28221); test: Inhibition of radioligand binding to human 5HT1D receptor at 10 uM
5-hydroxytryptamine receptor 1D (Homo sapiens), sequence (P28221 whole entry): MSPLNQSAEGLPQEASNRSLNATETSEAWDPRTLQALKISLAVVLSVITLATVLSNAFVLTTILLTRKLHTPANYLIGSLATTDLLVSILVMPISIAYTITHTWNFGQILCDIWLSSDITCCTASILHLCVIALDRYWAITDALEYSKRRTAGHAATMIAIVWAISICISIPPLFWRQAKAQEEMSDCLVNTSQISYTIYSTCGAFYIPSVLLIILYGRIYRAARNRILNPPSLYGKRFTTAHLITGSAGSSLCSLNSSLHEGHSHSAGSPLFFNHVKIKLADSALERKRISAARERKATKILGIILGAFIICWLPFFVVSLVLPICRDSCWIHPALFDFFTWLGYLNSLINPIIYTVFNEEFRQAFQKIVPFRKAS
Outline: (§2)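 Single-concentration radioligand displacement at 10 µM test compound in cell lines expressing the human 5-HT1A, 5-HT1B or 5-HT1D receptor. Read-out is percent inhibition of radioligand binding.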

[3] = target: 5-hydroxytryptamine receptor 1B (Homo sapiens) (UniProt P28222); test: Binding affinity to human 5HT1B receptor by radioligand binding assay; outline: as §1
5-hydroxytryptamine receptor 1B (Homo sapiens), sequence (P28222 whole entry): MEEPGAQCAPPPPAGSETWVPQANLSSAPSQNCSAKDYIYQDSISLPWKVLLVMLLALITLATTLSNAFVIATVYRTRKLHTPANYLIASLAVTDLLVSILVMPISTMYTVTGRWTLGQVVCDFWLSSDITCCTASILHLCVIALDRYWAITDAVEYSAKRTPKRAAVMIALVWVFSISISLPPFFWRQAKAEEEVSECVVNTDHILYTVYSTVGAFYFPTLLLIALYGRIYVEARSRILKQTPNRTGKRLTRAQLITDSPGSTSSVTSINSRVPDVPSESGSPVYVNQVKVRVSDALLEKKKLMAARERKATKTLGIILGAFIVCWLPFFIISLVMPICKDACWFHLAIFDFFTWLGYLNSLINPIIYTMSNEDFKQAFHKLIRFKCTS

[4] = target: 5-hydroxytryptamine receptor 1B (Homo sapiens) (UniProt P28222); test: Inhibition of radioligand binding to human 5HT1B receptor at 10 uM; outline: as §2
[5] = target: 5-hydroxytryptamine receptor 1D (Homo sapiens) (UniProt P28221); test: Binding affinity to human 5HT1D receptor by radioligand binding assay; outline: as §1
[6] = target: T1, 5-hydroxytryptamine receptor 1A (Homo sapiens); test: Inhibition of radioligand binding to human 5HT1A receptor at 10 uM; outline: as §2
[7] = target: T2, 5-hydroxytryptamine receptor 1F (Homo sapiens, UniProt P30939); test: Binding affinity to human 5HT1F receptor by radioligand binding assay; outline: as §1
T2 sequence (P30939 whole entry): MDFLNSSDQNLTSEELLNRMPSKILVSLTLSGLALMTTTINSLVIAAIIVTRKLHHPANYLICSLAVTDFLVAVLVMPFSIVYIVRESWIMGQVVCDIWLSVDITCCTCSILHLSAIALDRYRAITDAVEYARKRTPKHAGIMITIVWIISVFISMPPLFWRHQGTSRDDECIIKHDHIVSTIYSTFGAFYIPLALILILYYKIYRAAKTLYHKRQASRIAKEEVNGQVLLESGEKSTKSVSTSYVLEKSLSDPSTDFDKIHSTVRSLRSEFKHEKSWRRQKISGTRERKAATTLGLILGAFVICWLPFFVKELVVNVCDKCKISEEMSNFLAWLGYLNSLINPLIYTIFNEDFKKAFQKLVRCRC

[8] = target: 5-HT1A/5-HT1F (Homo sapiens) (UniProt P30939+P08908); test: Selectivity index, ratio of Ki for human 5HT1A receptor to Ki for human 5HT1F receptor
Outline: (§3)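 Ratio of the Ki at the 5-HT1A, 5-HT1B or 5-HT1D receptor to the Ki at the 5-HT1F receptor. Each Ki comes from at least two radioligand binding determinations in cell lines expressing the human receptor.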

[9] = target: 5-HT1D/5-HT1F (Homo sapiens) (UniProt P30939+P28221); test: Selectivity index, ratio of Ki for human 5HT1D receptor to Ki for human 5HT1F receptor; outline: as §3
5-HT1D/5-HT1F (Homo sapiens), sequence (P28221 whole entry, looked up, one chain of several): as the sequence (P28221 whole entry) above

[10] = target: T2, 5-hydroxytryptamine receptor 1F; test: Agonist activity at human 5HT1F receptor expressed in LM(tk-) cells by [35S]GTPgammaS binding assay; type: functional, cell-based
[11] = target: T3, 5-hydroxytryptamine receptor 1F (Homo sapiens) (UniProt P30939); test: Agonist activity at human 5HT1F receptor expressed in LM(tk-) cells by [35S]GTPgammaS binding assay relative to 5-HT; type: functional, cell-based
T3 sequence (whole entry): T2 sequence (P30939 whole entry)

[12] = target: 5-HT1B/5-HT1F (Homo sapiens) (UniProt P30939+P28222); test: Selectivity index, ratio of Ki for human 5HT1B receptor to Ki for human 5HT1F receptor; outline: as §3
5-HT1B/5-HT1F (Homo sapiens), sequence (P28222 whole entry, looked up, one chain of several): as the sequence (P28222 whole entry) above

SMILES	Activity [1]	inhibition [2] [%]	Activity [3]	inhibition [4] [%]	Activity [5]	inhibition [6] [%]	Ki [7] [nM]	Ratio Ki [8]	Ratio Ki [9]	EC50 [10] [nM]	Emax [11] [%]	Ratio Ki [12]
CN1CCC(C(=O)c2cc(NC(=O)c3ccc(F)cc3)ccn2)CC1	inactive	< 50	inactive	< 50	inactive	< 50						
Cc1c(NC(=O)c2ccc(F)cc2)cccc1C(=O)C1CCN(C)CC1	inactive	< 50	inactive	< 50	inactive	< 50	870					
CN1CCC(C(=O)c2cncc(NC(=O)c3ccc(F)cc3)c2)CC1			inactive	< 50			3200	1	0.6			
CN1CCC(C(=O)c2cccc(NC(=O)c3ccc(F)cc3)c2F)CC1	inactive	< 50	inactive	< 50	inactive	< 50	8.3			55	85	
CN1CCC(C(=O)c2cc(NC(=O)c3ccc(F)cc3)ccc2F)CC1	inactive	< 50	inactive	< 50	inactive	< 50	1300					
CN1CCC(C(=O)c2cccc(NC(=O)c3ccc(F)cc3)c2)CC1			inactive	< 50			5.1	170	730	87	79	
CN1CCC(C(=O)c2ccc(F)c(NC(=O)c3ccc(F)cc3)c2)CC1		< 50	inactive	< 50	inactive		530	2				
CN1CCC(C(=O)c2cccc(NC(=O)c3ccc(F)cc3)c2O)CC1	inactive	< 50			inactive	< 50	1100					2.5
CN1CCC(C(=O)c2cc(F)cc(NC(=O)c3ccc(F)cc3)c2)CC1		< 50	inactive	< 50	inactive		41	22				
CN1CCC(C(=O)c2cccc(NC(=O)c3ccc(F)cc3)n2)CC1			inactive	< 50			9.5	91	110	110	90	
COc1c(NC(=O)c2ccc(F)cc2)cccc1C(=O)C1CCN(C)CC1							610	0.5	3.4			4.3
CN1CCC(C(=O)c2ccnc(NC(=O)c3ccc(F)cc3)c2)CC1							2400	0.7	0.5			2
CN1CCC(C(=O)c2cccc(NC(=O)c3ccc(F)cc3)c2Cl)CC1							1700	0.3	0.2			1.6
CN1CCC(c2c[nH]c3ccc(NC(=O)c4ccc(F)cc4)cc23)CC1								5	98			54
